The subject of one test is MT4. In words: Cytotoxicity against human MT4 cells by CellTitre-Glo luminescent assay. Format: cell-based.
Test [1] relates to Human immunodeficiency virus 1. In words: Antiviral activity against HIV-1 NL4-3 infected in human MT4 cells assessed as inhibition of viral replication after 4 days by ELISA. Format: functional. Summed up: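 MT4 cells infected with HIV-1 NL4-3 at MOI 0.001 in presence of graded compound concentrations; fresh medium with compound added 48 h post-infection to sustain growth. Replication measured by p24 ELISA on day 4 post-infection. EC90 (concentration inhibiting replication by 90%) calculated from dose-response.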

Setting [2] is: Human immunodeficiency virus 1, NL4-3, MT4, 96 h.

Each structure is given as a SMILES string. Activity calls are given as the source filed them. The rule behind the calls is not given here.

The values below come from ChEMBL document CHEMBL2375298, “Isolation, structure determination, and anti-HIV evaluation of tigliane-type diterpenes and biflavonoid from Stellera chamaejasme” (J Nat Prod, 2013).

In general, IC50 refers to the point on the concentration scale where inhibition reaches its midpoint. Low values mean inhibition by little substance, high ones a need for much substance. For orientation: EC90 means the concentration at which the effect reaches the 90% level. The molecule `C=C(C)[C@@]12C[C@@H](COC(=O)c3ccccc3)[C@@]34OC5(O[C@@H]1[C@@H]3[C@@H]1O[C@]1(CO)[C@@H](O)[C@@]1(O)[C@H]4[C@H]([C@H](C)[C@@H]1OC(=O)c1ccccc1)[C@H](C)CCCCCC[C@H]5O)O2` [GNIDIMACRIN] returned an IC50 with MT4 of 4.3 µM. In addition, the EC90 in test [1] (setting [2]) worked out at 0.0004 µM.

For the molecule `CCCCC/C=C\CCC(=O)O[C@@]12[C@H](OC(=O)c3ccccc3)[C@@H](C)[C@@]3(O)[C@@H](C=C(CO)C[C@]4(O)C(=O)C(C)=C[C@@H]34)[C@@H]1C2(C)C`, the IC50 in the test on MT4 was 4.7 µM. The 90% effect concentration (EC90) in test [1] (setting [2]) came out at 0.00066 µM.

On to `COc1ccc([C@@H]2Oc3cc(O)cc(O)c3C(=O)[C@@H]2[C@H]2C(=O)c3c(O)cc(O)cc3O[C@H]2c2ccc(OC)cc2)cc1`, for which the EC90 result in test [1] is “inactive”.

Molecule `COc1cc(/C=C/C(=O)OCCCCCCCCCCCCCCCCCCCCCC(=O)OCC(O)CO)ccc1O` (configuration not stated) had an IC50 with MT4 of 16.2 µM.

On to `O=C(/C=C/CCc1ccccc1)c1ccccc1`, for which, in test [1], the EC90 result was “inactive”.

On to `COc1ccc([C@@H]2Oc3cc(O)cc(O)c3C(=O)[C@@H]2[C@H]2C(=O)c3c(O)cc(OC)cc3O[C@H]2c2ccc(OC)cc2)cc1`, for which the EC90 entry in test [1] was “inactive”.

For the molecule `C=C(C)[C@]12C[C@@H](COC(C)=O)[C@@]34O[C@]5(O[C@@H]1[C@@H]3[C@@H]1O[C@]1(CO)[C@@H](O)[C@@]1(O)[C@H]4[C@H]([C@H](C)[C@@H]1OC(=O)c1ccccc1)[C@H](C)CCCCCC[C@H]5O)O2`, in the test on MT4, the IC50 is 4.3 µM. Moreover, the EC90 in test [1] (setting [2]) came to 0.0004 µM.

In the case of `COc1ccc([C@@H]2Oc3cc(OC)cc(O)c3C(=O)[C@H]2[C@@H]2C(=O)c3c(O)cc(O)cc3O[C@H]2c2ccc(O)cc2)cc1`, in the test with MT4, inhibition was half-maximal at 17.5 µM (IC50). The EC90 in test [1] (setting [2]) was 4.21 µM.

Consider `CCCCCCCC(=O)O[C@@]12[C@H](OC(=O)c3ccccc3)[C@@H](C)[C@]3(O)[C@@H]4C=C(C)C(=O)[C@@]4(O)[C@H](O)C(CO)=C[C@H]3[C@@H]1C2(C)C`, for which, in the test on MT4, the IC50 worked out at 17.2 µM. In addition, the EC90 in test [1] (setting [2]) was 0.0038 µM.

As to `CCCCCCCC(=O)O[C@@]12[C@H](OC(=O)c3ccccc3)[C@@H](C)[C@@]3(O)[C@H]([C@@H]1C2(C)C)[C@@H](OO)C(CO)=C[C@]1(O)C(=O)C(C)=C[C@@H]31`, the midpoint of inhibition in the test with MT4, the IC50, lay at 15.8 µM. The EC90 in test [1] (setting [2]) was found to be 1.52 µM.

The molecule `CCCCCCCCCC(=O)O[C@@]12[C@H](OC(=O)c3ccccc3)[C@@H](C)[C@@]3(O)[C@@H](C=C(CO)C[C@]4(O)C(=O)C(C)=C[C@@H]34)[C@@H]1C2(C)C` [STELLERARIN] yielded an IC50 in the test with MT4 of 5.1 µM. For the same molecule, the EC90 in test [1] (setting [2]) came out at 0.0005 µM.

Consider `CCCCCCCCCC(=O)O[C@@]12[C@H](OC(=O)c3ccccc3)[C@@H](C)[C@@]3(O)[C@H]([C@@H]1C2(C)C)[C@@H](OO)C(CO)=C[C@]1(O)C(=O)C(C)=C[C@@H]31`, for which it took 3.5 µM to reach half-maximal inhibition in the test with MT4 (IC50). Further, the 90% effect concentration (EC90) in test [1] (setting [2]) is 0.49 µM.

As to `CC/C=C\C/C=C\CCC(=O)O[C@@]12[C@H](OC(=O)c3ccccc3)[C@@H](C)[C@@]3(O)[C@@H](C=C(CO)C[C@]4(O)C(=O)C(C)=C[C@@H]34)[C@@H]1C2(C)C`, the IC50 in the test on MT4 was found to be 7.8 µM. Also, the concentration for an effect of 90% (EC90) in test [1] (setting [2]) was found to be 0.0068 µM.
